PREPL inh: PREPL enzyme inhibitors, primary screen, biochemical, fluorescence polarization. Prolyl endopeptidase-like (Homo sapiens), Q4J6C6. recombinant PREPL, fluorescence polarization activity-based probe. inhibition, % at 5.96 µM. hit rate 0.68% among 320,000. AID 2751, 2010; in the data active = inhibition above about 43%;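 note: 0% = enzyme with DMSO and 100% = wells lacking enzyme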
SUMO HTRF inh: inhibitors of in vitro SUMOylation cascade, primary screen, biochemical, HTRF, uHTS; SUMO-conjugating enzyme UBC9 (Homo sapiens), P63279; AID 2006, 2009; inhibition, % at 35 µM; hit rate 0.36% among 290,000; HTRF SUMOylation assay, SAE1/SAE2 + UBC9; in the data active = inhibition above about 50%, passing the limit was not always enough; inconclusive = no clear call, values can overlap the other calls
Target sequence (P63279 whole entry, looked up): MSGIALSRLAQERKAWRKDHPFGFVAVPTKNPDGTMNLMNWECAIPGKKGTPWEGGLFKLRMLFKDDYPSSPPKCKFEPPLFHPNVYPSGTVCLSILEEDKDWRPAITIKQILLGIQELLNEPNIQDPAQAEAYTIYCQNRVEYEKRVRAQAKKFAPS
Rin1-Abl PPI inh: inhibitors of Rin1-Abl protein binding, primary screen, biochemical, TR-FRET; inhibition, % at 7.35 µM; hit rate 0.4% among 360,000; Tyrosine-protein kinase ABL1 (Homo sapiens) + Ras and Rab interactor 1 (Homo sapiens), …; in the data active = inhibition above about 5%, passing the limit was not always enough
UBC13 polyUb: UBC13 polyubiquitin chain formation inhibitors, primary screen, biochemical, TR-FRET, uHTS. Ubiquitin-conjugating enzyme E2 N (Homo sapiens), P61088. hit rate 0.47% among 330,000. inhibition, % at 20 µM; in the data active = inhibition above about 45%, passing the limit was not always enough; inconclusive = no clear call, values can overlap the other calls
ALR H2O2 inh: inhibitors of human ALR sulfhydryl oxidase, primary screen, biochemical, H2O2 detection, HRP-luminol luminescence, single point | FAD-linked sulfhydryl oxidase ALR (Homo sapiens), P55789 | purified ALR, DTT oxidation | inhibition, % (no concentration beside the values) | hit rate 3.8% among 290,000;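 active = mean replicate inhibition above about 79%, with every replicate also reaching it, limit read from the data; inconclusive = only one of the two criteria met; inactive = mean below limit and not every replicate reaching it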
Target sequence (P55789 whole entry, looked up): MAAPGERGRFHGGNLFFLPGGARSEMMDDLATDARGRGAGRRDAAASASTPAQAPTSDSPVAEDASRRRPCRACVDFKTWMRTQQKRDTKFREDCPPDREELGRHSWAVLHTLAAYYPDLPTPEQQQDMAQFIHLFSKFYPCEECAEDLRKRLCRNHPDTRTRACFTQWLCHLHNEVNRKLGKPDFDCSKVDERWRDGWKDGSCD
RBBP9 inh: human RBBP9 inhibitors, primary screen, biochemical, fluorescence polarization, FP-Rh probe, HTS; hit rate 0.2% among 220,000; recombinant RBBP9; Serine hydrolase RBBP9 (Homo sapiens), O75884; inhibition, % at 7.94 µM;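 active = inhibition above the campaign mean of all tested compounds plus 3 SD, cut at about 14% in these data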;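 note: plate controls were DMSO wells with RBBP9 for no effect and wells lacking RBBP9 protein for full effect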
Target sequence (O75884 whole entry, looked up): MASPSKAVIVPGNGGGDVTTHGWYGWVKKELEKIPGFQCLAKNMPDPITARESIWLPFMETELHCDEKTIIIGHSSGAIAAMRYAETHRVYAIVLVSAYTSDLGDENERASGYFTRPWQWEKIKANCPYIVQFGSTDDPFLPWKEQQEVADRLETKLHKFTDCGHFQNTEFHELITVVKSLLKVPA
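System: RBBP9 protein / Quantity: 2.5 µM RBBP9 dispensing solution, before mixing / Also added: Serine-hydrolase probe FP-Rh, 375 nM pre-mixing / Dosing: 7.94 µM single dose, 0.794% DMSO / Timing: enzyme-compound preincubation 30 min, then probe labeling 45 min, 25 °C / Signal: FP readout at 525/598 nm / Controls: DMSO-treated enzyme wells and wells lacking RBBP9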
* hit, by the source's call; ? = inconclusive; · = no result given. This is a sample that favours compounds with a hit; in the whole collection about 4.3% have one here.

SMILES	PREPL inh	SUMO HTRF inh	Rin1-Abl PPI inh	UBC13 polyUb	ALR H2O2 inh	RBBP9 inh
COC(=O)c1c(NC(=O)C2CC=CCC2C(=O)O)sc(C(N)=O)c1C (stereo unspecified)	10	13	-1	2	99*	-5
CC1(C)CC(=O)C=C(c2cccc(OC(=O)c3ccc(Br)cc3)c2)C1=O	·	·	2	·	·	·
CN=c1scc(C)n1/N=C/c1ccc(O)cc1O	4	1	-5	9	99*	1
CCOC(=O)COc1cccc2c(=O)n(CC(=O)N3CCCc4ccccc43)ccc12	0	-8	1	-6	97*	4
CCOC(=O)c1ccc(NC(=O)CSC2=NC(=O)C(CC)C(=O)N2)cc1 (stereo unspecified)	4	22	0	-1	99*	-3
Cn1nnnc1SCc1csc(Nc2ccccc2)n1	2	5	-3	-4	90*	-8
CN(CCO)CC(O)CN(c1ccccc1)c1ccccc1 (stereo unspecified)	24	4	3	2	99*	-3
O=C(COc1ncnc2ccccc12)NCc1ccco1	9	20	0	0	-3	-9
Cn1c(=O)c2c(ncn2CCOc2cccc(Br)c2)n(C)c1=O	3	6	3	7	-2	·
O=C(/C=C/c1ccco1)NC(=S)Nc1ccccc1N1CCCC1	11	9	2	-2	4	-1
Cc1ccc(S(=O)(=O)n2cccc2C)cc1	-9	·	1	-2	-9	·
CC(C)C(=O)N1CCC1(C)C(=O)Nc1cccc(Oc2ccccc2)c1 (stereo unspecified)	·	·	0	·	·	·
CC(=O)Nc1cc(C)ns1	·	·	0	·	·	·
Cc1cccc(-c2nc(CSc3nc4c(c(=O)[nH]3)CCC4)c(C)o2)c1	4	10	-2	-9	99*	-6
O=C1C(=C(c2ccccc2)c2ccccc2)Nc2ccccc21	3	1	-8	-119	70	5
COC(=O)C1CCN(C(=O)C2CCC(=O)N(CCc3cccc(F)c3)C2)CC1 (stereo unspecified)	3	1	8	-11	-5	·
Cc1ccsc1C(=O)N1CCC1(C)C(=O)NCC(C)(C)C (stereo unspecified)	·	·	1	·	·	·
CCOC(=O)Cc1cc(=O)n2[nH]c(C)c(-c3ccc(OC)cc3)c2n1	18	-4	3	8	91*	-9
CCCOc1ccc(C(=O)NC(=S)NNC(=O)c2c(-c3ccccc3)noc2C)cc1	26	-96	-3	-19	100*	-3
O=C(O)c1ccc(N/N=C/c2cn(Cc3ccc(F)cc3)c3ccccc23)cc1	29	29	-2	20	99*	0
O=C(N/N=C\C=C\c1ccco1)c1cc(-c2ccc3ccccc3c2)n[nH]1	14	51*	-1	19	-4	-13
Nc1cc(=O)[nH]c(N2CCN(c3ccccc3)CC2)n1	-5	6	-4	-1	17	-7
Cc1cccc(NC(=O)CSc2nc3[nH]c(=O)cc(O)c3s2)c1	4	·	-2	-27	99*	·
N=c1ccn(Cc2c(Cl)cccc2Cl)cc1	18	4	0	4	-2	-5
Oc1ccc(C23CC4CC(CC(C4)C2)C3)cc1O	0	-9	2	·	99*	·
SMILES	PREPL inh	SUMO HTRF inh	Rin1-Abl PPI inh	UBC13 polyUb	ALR H2O2 inh	RBBP9 inh
CCOC(=O)c1cc(OC(=O)Cc2ccc(OC)c(S(=O)(=O)N3CCOCC3)c2)cc(C(=O)OCC)c1	·	·	-5	·	·	·
O=[N+]([O-])c1ccc(CSc2ccccn2)cc1	2	7	3	7	10	·
COc1ccc(-c2cc3ccc(O)cc3oc2=O)cc1OC	1	35	-1	10	99*	·
O=C(NNC(=S)NC(=O)c1ccc(F)cc1)c1cccnc1	-4	-7	0	-9	98*	·
CC(C)CCN1C(=O)c2ccc(C(=O)Nc3ccccc3C(=O)O)cc2C1=O	·	8	5	3	98*	·
CC(c1ccccc1)N1CC(C(=O)N2CCN(Cc3ccc(C#N)cc3)CC2)CC1=O (stereo unspecified)	·	·	3	-1	·	·
CCc1c(C)nc(SCC(=O)Nc2nc(-c3ccc(OC)cc3)cs2)[nH]c1=O	-25	5	1	-11	99*	-13
c1coc(C2Nc3cccc4cccc(c34)N2)c1	43*	?	·	-27	17	2
CCc1nn(CC(=O)NC(C)CCc2ccccc2)c(=O)c2cc3cc(F)ccc3n12 (stereo unspecified)	-5	51*	4	-8	-5	·
Nc1ccc(Oc2cc(N)cc(Oc3ccccc3)c2)cc1	26	-23	-2	6	100*	·
CCN(CC)c1ccc(NS(=O)(=O)c2cn(C)c(=O)n(C)c2=O)c(C)c1	10	11	-1	-6	99*	·
Cn1cccc1/C=N/N1CCN(c2ccccc2)CC1	19	-9	1	3	94*	-1
CCOC(=O)CNC(=S)N(CCCN1CCCC1)Cc1cccs1	4	-11	0	3	99*	1
Cc1ccc(NC(=O)c2ccc3c(c2)CCN3S(C)(=O)=O)cc1C	-4	13	-1	-1	3	·
CC(=O)NC(c1cc(Cl)c2cccnc2c1O)C1CC1 (stereo unspecified)	11	·	6	-12	30	·
CCN1C=C(Cc2ccccc2C)C2=C(C1)C(c1ccccc1C)C(C#N)=C(N)O2 (stereo unspecified)	9	6	2	-6	-56	-4
CCN(CC)c1ccc(NC(=O)CN2CCN(c3ccccc3F)CC2)cc1	24	-3	-1	2	99*	-3
Cc1oc(-c2ccccc2Cl)nc1CS(=O)CC(=O)NCc1ccco1 (stereo unspecified)	-8	2	0	2	98*	·
Cc1cccc(NS(=O)(=O)c2cc(OCC(N)=O)c(C)cc2Cl)c1	-8	8	1	-1	-2	-7
Cc1ccc(-n2c(C)cc(=O)cc2C)cc1[N+](=O)[O-]	3	0	-2	0	·	·
CCOC(=O)/C=C/[C@H]1CCc2cccc(C)c2O1	8	·	6	6	6	·
Cc1cc(C)c(C#N)c(SCC(=O)N(CCC#N)c2ccc3c(c2)OCCO3)n1	·	·	5	5	·	·
COc1ccccc1NC(=O)C(Sc1ccccc1)c1ccccc1 (stereo unspecified)	-10	-18	0	14	84*	-10
